This note sets out measurements from ChEMBL document CHEMBL1148699, “Characterization of the intracellular mechanisms involved in the antiaggregant properties of cinnamtannin B-1 from bay wood in human platelets” (2007).

Active and inactive are the calls of the source. The calls are words filed in the database; no cut-off is given here.

Test [1] has as its system Platelet. In words: Effect on thrombin-induced human platelet aggregation assessed as lag time at 10 uM after 10 mins. It counts as functional. The gist of the method:
(§1)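 Washed human platelets (aspirin 100 µM and apyrase in PRP) suspended in HBS pH 7.45 with 1 mM Ca2+. Preincubated 10 min with 10 µM agent or DMSO vehicle, then stimulated with 0.1 U/mL thrombin at 37 °C with stirring at 1200 rpm in an aggregometer. Lag time, % rate and % aggregation read from traces; mean ± SEM of four determinations.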

For test [2], the system named is Platelet. The experiment in a line: Effect on rate of thrombin-induced human platelet aggregation at 10 uM after 10 mins. The test is classed as functional. The gist of the method: as §1
Test [3] has as its system Platelet. In words: Effect on thrombin-induced human platelet aggregation at 10 uM after 10 mins. The test is classed as functional. The gist of the method:
as §1

Test [4] relates to Platelet. In words: Effect on thrombin-induced human platelet aggregation assessed as lag time at 0.1 uM. It counts as functional. The gist of the method: (§2)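 Washed human platelets (from aspirin- and apyrase-treated PRP) in HEPES-buffered saline, pH 7.45, with 1 mM Ca2+. Preincubated 30 min with 0.1-10 µM compound (10 mM DMSO stock) or vehicle. Stimulated with 0.1 U/mL thrombin or 10 µM ADP. Read in an aggregometer at 37 °C, stirred at 1200 rpm, as lag time, % rate and % aggregation. Mean ± SEM, six determinations.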

Test [5] concerns Platelet. In words: Effect on rate of thrombin-induced human platelet aggregation at 0.1 uM. It counts as functional. The gist of the method: as §2
Test [6] concerns Platelet. In words: Effect on thrombin-induced human platelet aggregation at 0.1 uM. It counts as functional. The gist of the method: as §2
The target in test [7] is Proto-oncogene tyrosine-protein kinase Src (Homo sapiens) (UniProt P12931). The experiment in a line: Inhibition of thrombin-induced pp60src activation at 10 uM after 30 mins. The gist of the method: (§3)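 Platelets in HBS with 1 mM Ca2+ pretreated 30 min at 37 °C with 10 µM compound, alone or with 300 U/mL catalase (10 min). Sampled 10 s before and 60 s after 0.1 U/mL thrombin. SDS-PAGE and immunoblot with anti-phospho-c-Src Y416, reprobed for total pp60src. Densitometry as % of untreated resting cells; mean ± SEM, four experiments.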

For test [8] the target is unchanged. In words: Inhibition of thrombin-induced pp60src activation in presence of catalase. The gist of the method:
as §3

Test [9] has as its system Platelet. The experiment in a line: Effect on thrombin-induced calcium mobilization in human platelets. The test is classed as functional, cell-based. The gist of the method: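 Platelets loaded with 2 µM fura-2/AM for 45 min at 37 °C, 2 × 10^8 cells/mL, stirred at 37 °C. Exposed to 10 µM compound for 30 min. Ca2+-free medium with 100 µM EGTA, then 0.1 U/mL thrombin. Excitation 340/380 nm, emission 505 nm; ratio calibrated to [Ca2+]i. Peak rise above basal taken; n = 6.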

The test system of test [10] is Platelet. In words: Effect on thrombin-induced human platelet aggregation assessed as lag time at 1.0 uM. The test is classed as functional. The gist of the method:
as §2

Test [11] relates to Platelet. The experiment in a line: Effect on thrombin-induced human platelet aggregation assessed as lag time at 10 uM. The test is classed as functional. The gist of the method:
as §2

For test [12], the system named is Platelet. In words: Effect on ADP-induced human platelet aggregation assessed as lag time at 10 uM. It counts as functional. The gist of the method:
as §2

Test [13] deals with Platelet. In words: Effect on rate of thrombin-induced human platelet aggregation at 1.0 uM. The test is classed as functional. The gist of the method:
as §2

Test [14] concerns Platelet. The experiment in a line: Effect on rate of thrombin-induced human platelet aggregation at 10 uM. It counts as functional. The gist of the method:
as §2

In test [15] the test system is Platelet. The experiment in a line: Effect on rate of ADP-induced human platelet aggregation at 10 uM. It counts as functional. The gist of the method:
as §2

The test system of test [16] is Platelet. In words: Effect on thrombin-induced human platelet aggregation at 1.0 uM. It counts as functional. The gist of the method: as §2
The test system of test [17] is Platelet. In words: Effect on thrombin-induced human platelet aggregation at 10 uM. The test is classed as functional. The gist of the method: as §2
For test [18], the system named is Platelet. The experiment in a line: Effect on of ADP-induced human platelet aggregation at 10 uM. It counts as functional. The gist of the method:
as §2

In test [19] the test system is Platelet. In words: Effect on thrombin-induced human platelet aggregation assessed as lag time in presence of catalase. The test is classed as functional. The gist of the method: (§4)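 Washed human platelets in HBS with 1 mM Ca2+. Treated with 10 µM compound for 30 min, plus either 300 U/mL catalase for 10 min or 100 µM colchicine for 2 h; controls received each agent alone or vehicle. Thrombin 0.1 U/mL at 37 °C, stirring at 1200 rpm. Lag time, % rate and % aggregation recorded; mean ± SEM, six determinations.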

Test [20] relates to Platelet. In words: Effect on rate of thrombin-induced human platelet aggregation in presence of catalase. The test is classed as functional. The gist of the method: as §4
Test [21] relates to Platelet. In words: Effect on thrombin-induced human platelet aggregation in presence of catalase. The test is classed as functional. The gist of the method: as §4
The test system of test [22] is Platelet. In words: Effect on thrombin-induced human platelet aggregation assessed as lag time in presence of colchicine. It counts as functional. The gist of the method:
as §4

In test [23] the test system is Platelet. The experiment in a line: Effect on rate of thrombin-induced human platelet aggregation in presence of colchicine. The test is classed as functional. The gist of the method:
as §4

The subject of test [24] is Platelet. The experiment in a line: Effect on thrombin-induced human platelet aggregation in presence of colchicine. The test is classed as functional. The gist of the method: as §4
Test [25] concerns Platelet. The experiment in a line: Effect on thrombin-induced microtubular reorganization at 10 uM after 30 mins. It counts as functional, Homo sapiens. The gist of the method:
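Platelets pretreated with 10 µM compound for 30 min at 37 °C, then 0.1 U/mL thrombin for 1 min in HBS at 2 × 10^7 cells/mL. Fixed in an equal volume of ice-cold 3% formaldehyde in PBS for 10 min, permeabilized with 0.025% NP40, stained 30 min with 1 µM Oregon Green 488 paclitaxel. Fluorescence at ex 488/em 522 nm; n = 6.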

Test [26] concerns the target Tyrosine-protein kinase BTK (Homo sapiens) (UniProt Q06187). The experiment in a line: Effect on thrombin-induced Btk activation at 10 uM after 30 mins. The gist of the method: (§5)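 Platelets in HBS with 1 mM Ca2+ held 30 min at 37 °C with 10 µM compound, alone or with 300 U/mL catalase (10 min). Samples taken 10 s before and 30 s after 0.1 U/mL thrombin, lysed in Laemmli buffer. Western blot for phospho-Btk Y223, reprobed for total Btk. Densitometry as % of resting control; mean ± SEM, four experiments.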

The target is the same in test [27]. In words: Effect on thrombin-induced Btk activation in presence of catalase. The gist of the method:
as §5

Test [28] relates to Platelet. In words: Reduction of thrombin-induced phosphotyrosine content in human platelets at 10 uM after 30 mins.

Chain of Proto-oncogene tyrosine-protein kinase Src (Homo sapiens) (P12931 2-536 limits assumed): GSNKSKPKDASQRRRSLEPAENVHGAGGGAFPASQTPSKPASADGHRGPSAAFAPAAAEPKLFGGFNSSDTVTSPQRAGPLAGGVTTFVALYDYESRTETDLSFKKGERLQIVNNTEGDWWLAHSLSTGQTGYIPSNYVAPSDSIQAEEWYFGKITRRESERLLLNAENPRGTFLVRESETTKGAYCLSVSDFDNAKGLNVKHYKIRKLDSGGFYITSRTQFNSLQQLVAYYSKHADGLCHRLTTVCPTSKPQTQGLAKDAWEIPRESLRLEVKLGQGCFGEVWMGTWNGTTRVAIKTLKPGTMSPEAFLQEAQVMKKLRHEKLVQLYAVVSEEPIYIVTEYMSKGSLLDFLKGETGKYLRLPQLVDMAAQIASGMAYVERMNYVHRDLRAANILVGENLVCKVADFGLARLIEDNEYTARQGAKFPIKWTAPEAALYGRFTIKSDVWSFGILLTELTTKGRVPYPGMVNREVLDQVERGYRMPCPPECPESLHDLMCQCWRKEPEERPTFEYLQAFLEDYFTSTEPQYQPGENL
Chain of Tyrosine-protein kinase BTK (Homo sapiens) (Q06187 whole entry): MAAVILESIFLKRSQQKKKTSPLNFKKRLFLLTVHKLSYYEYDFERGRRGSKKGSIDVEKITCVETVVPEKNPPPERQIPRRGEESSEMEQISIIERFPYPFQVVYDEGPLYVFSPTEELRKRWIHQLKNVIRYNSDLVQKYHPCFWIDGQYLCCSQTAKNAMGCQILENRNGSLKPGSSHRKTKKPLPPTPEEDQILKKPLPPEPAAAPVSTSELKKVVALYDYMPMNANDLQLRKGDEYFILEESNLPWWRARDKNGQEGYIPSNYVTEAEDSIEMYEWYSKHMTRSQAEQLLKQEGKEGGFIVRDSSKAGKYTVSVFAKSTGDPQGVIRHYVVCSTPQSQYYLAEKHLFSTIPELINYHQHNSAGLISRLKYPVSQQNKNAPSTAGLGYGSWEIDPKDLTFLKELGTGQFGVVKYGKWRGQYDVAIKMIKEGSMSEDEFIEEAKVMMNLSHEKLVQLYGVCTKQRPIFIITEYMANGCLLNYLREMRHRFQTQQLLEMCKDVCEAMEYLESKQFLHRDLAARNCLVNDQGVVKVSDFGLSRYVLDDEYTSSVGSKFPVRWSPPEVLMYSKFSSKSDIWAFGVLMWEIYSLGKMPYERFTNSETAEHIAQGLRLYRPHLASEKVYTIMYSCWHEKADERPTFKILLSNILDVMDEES

In the case of `C/C(O)=C(\C#N)C(=O)Nc1cc(Br)ccc1Br`, the Time with Platelet [1] is on record as 24.3 s. In addition, the Activity was 66.3% in the test on Platelet [2] and 68.7% in the test with Platelet [3].
As for `COc1cc2c(c(OC)c1OC)-c1ccc(OC)c(=O)cc1[C@@H](NC(C)=O)CC2` [COLCHICINE], the Time in the test with Platelet [4] was determined as 9.3 s. Besides, the Activity is listed as 59% in the test with Platelet [5] and 71.2% in the test with Platelet [6].
As for `Cc1ccc(-c2nn(C(C)(C)C)c3ncnc(N)c23)cc1`, the Time in the test on Platelet [1] is 26.5 s. For the same molecule, the results for the Activity with Platelet [2] and in the test with Platelet [3] were 59.7% and 67.1%, respectively.
`Oc1cc(O)c2c(c1)O[C@@]1(c3ccc(O)c(O)c3)Oc3cc(O)c4c(c3[C@@H]2[C@H]1O)O[C@H](c1ccc(O)c(O)c1)[C@H](O)[C@H]4c1c(O)cc(O)c2c1O[C@H](c1ccc(O)c(O)c1)[C@H](O)C2` [CINNAMTANNIN B1]: the outcome (in test [7]; in [8]; in the test on Platelet [28]) was Active. Besides, in the test on Platelet [9], the outcome was inactive. Further, the Time with Platelet [4] is 9.2 s; with Platelet [10], 9.8 s; in the test with Platelet [11] it was 10.6 s; in the test with Platelet [12], 15.6 s; in the test on Platelet [19] it was 9.1 s; in the test with Platelet [22] it was 15 s. The Activity was found to be 49% with Platelet [5]; 43.7% in the test with Platelet [13]; 42.1% with Platelet [14]; 9% with Platelet [15]; 81.9% in the test with Platelet [6]; 80.6% in the test on Platelet [16]. In addition, the Activity in the test on Platelet [17] came to 71.8%; in the test with Platelet [18], 9.5%; in the test on Platelet [20] it was 48.1%; in the test with Platelet [21], 77%; in the test with Platelet [23], 40.3%; in the test with Platelet [24], 74.6%. The Activity was found to be 15% in the test on Platelet [25], 50% in [26] and 90% in test [27].
